Data from paper PMC11327602 (Heliyon, 2024).

Assays:
jack bean urease = jack bean urease (Canavalia ensiformis, UniProt P07374); assay: Urease inhibition assay; type: biochemical; settings: for IC50: Enzyme (SEM ±) J.B Urease, IC50, mean ± SEM, 3 experiments
[1] = target: Bacillus Pasteurii urease (Sporosarcina pasteurii, UniProt P41020); assay: Urease inhibition assay; type: biochemical; settings: Enzyme (SEM ±) B.P Urease, IC50, mean ± SEM, 3 experiments
[2] = DPPH free radical scavenging activity; settings: for IC50: read-out: DPPH scavenging IC50
ABTS method = settings: for IC50: read-out: ABTS scavenging IC50
[3] = Superoxide anion scavenging assay; settings: for IC50: read-out: superoxide anion scavenging IC50
α-Glucosidase = α-Glucosidase (Saccharomyces cerevisiae, UniProt P53341); assay: α-Glucosidase inhibition assay; type: biochemical
Procedure, shortened: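 Test compound (200–800 μg/mL) pre-incubated 5 min at 37 °C with 2 % w/v starch (sucrose) solution in 0.2 M Tris buffer, pH 8.0. 5 mM p-nitrophenyl-α-D-glucopyranoside added intermittently, then α-glucosidase (1 U/mL), 40 min at 35 °C. Stopped with […]; absorbance read at 405 nm. % inhibition = (control − sample)/control × 100; samples above 50 % taken to IC50.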

Chain of α-Glucosidase (P53341 whole entry): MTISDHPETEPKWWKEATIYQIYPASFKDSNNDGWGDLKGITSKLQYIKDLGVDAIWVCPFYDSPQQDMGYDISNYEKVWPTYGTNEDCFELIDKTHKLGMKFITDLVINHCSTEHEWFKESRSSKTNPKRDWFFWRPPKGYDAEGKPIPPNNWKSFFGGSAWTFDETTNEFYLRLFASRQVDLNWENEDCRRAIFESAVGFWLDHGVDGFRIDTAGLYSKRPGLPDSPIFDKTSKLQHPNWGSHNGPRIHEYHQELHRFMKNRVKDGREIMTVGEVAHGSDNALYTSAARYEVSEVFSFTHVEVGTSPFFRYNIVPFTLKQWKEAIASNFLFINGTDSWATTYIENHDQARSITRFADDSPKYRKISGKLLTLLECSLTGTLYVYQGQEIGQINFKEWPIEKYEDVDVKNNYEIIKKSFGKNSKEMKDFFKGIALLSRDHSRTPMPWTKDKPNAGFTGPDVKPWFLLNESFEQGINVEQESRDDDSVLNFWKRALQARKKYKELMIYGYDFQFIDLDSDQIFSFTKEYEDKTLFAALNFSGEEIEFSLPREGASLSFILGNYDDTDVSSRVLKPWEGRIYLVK
Chain of jack bean urease (P07374 whole entry, looked up): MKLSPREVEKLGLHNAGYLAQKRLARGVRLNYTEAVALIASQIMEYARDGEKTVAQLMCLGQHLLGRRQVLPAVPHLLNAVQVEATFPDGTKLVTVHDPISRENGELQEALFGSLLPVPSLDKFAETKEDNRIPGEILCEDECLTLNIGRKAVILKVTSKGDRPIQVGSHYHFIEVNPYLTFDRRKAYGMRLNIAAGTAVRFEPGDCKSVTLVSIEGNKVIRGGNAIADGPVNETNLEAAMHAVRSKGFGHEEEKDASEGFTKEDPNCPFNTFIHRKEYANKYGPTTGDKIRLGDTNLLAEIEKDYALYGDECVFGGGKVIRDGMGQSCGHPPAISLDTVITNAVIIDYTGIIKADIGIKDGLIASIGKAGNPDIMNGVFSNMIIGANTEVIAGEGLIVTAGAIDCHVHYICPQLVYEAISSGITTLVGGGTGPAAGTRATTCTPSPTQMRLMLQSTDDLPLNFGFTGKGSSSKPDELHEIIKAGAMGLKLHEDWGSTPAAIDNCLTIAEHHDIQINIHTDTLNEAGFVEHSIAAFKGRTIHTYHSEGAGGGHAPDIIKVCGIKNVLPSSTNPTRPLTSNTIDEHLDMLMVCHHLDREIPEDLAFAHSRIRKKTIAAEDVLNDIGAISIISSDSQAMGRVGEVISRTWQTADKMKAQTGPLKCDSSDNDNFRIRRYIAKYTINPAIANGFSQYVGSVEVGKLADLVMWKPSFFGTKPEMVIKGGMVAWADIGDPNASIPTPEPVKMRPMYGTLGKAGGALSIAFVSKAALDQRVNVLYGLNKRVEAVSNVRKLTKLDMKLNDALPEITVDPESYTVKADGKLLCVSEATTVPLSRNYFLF
Chain of Bacillus Pasteurii urease (P41020 whole entry): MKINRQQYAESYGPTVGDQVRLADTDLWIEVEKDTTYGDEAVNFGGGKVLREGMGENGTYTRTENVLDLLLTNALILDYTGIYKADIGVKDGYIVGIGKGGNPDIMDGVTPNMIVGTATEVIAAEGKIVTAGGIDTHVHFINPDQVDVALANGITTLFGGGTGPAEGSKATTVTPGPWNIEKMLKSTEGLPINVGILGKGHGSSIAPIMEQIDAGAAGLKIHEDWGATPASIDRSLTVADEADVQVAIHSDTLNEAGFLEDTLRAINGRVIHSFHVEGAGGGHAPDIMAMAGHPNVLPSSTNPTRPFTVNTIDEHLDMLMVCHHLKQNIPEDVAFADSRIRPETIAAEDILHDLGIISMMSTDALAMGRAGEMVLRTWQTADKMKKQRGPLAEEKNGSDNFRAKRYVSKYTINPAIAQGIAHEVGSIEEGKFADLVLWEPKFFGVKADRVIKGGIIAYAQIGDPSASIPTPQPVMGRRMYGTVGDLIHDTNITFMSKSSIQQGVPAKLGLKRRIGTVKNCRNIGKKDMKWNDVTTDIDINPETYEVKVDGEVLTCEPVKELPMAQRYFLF
Chain of Bacillus Pasteurii urease (P41021 whole entry partner): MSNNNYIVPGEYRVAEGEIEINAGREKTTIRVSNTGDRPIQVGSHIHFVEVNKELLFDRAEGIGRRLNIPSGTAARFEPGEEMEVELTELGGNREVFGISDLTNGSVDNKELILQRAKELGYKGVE
Chain of Bacillus Pasteurii urease (P41022 whole entry partner): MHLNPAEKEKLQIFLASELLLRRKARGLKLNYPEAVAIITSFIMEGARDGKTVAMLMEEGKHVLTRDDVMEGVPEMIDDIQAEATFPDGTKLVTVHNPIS

Types of inhibition (urease) (jack bean urease)	IC50 (jack bean urease)	IC50 [1]	IC50 [2]	IC50 (ABTS method)	IC50 [3]	Type of Inhibition (α-glucosidase and α-amylase) (α-Glucosidase)	SMILES	DPPH % Scavenging ([2]; 25 μM)	DPPH % Scavenging ([2]; 50 μM)	DPPH % Scavenging ([2]; 75 μM)	DPPH % Scavenging ([2]; 100 μM)	ABTS % Scavenging (ABTS method; 10 μM)	ABTS % Scavenging (ABTS method; 20 μM)	ABTS % Scavenging (ABTS method; 30 μM)	ABTS % Scavenging (ABTS method; 40 μM)	ABTS % Scavenging (ABTS method; 50 μM)	superoxide anion % scavenging ([3]; 25 μM)	superoxide anion % scavenging ([3]; 50 μM)	superoxide anion % scavenging ([3]; 75 μM)	superoxide anion % scavenging ([3]; 100 μM)	also measured
Competitive	24.31 ± 0.18 µM	27.15 ± 0.14 µM	69.5 ± 0.1 µM	49.03 ± 0.15 µM	67.6 ± 0.93 µM	Non-competitive	CN(c1nccs1)S(=O)(=O)c1ccc(F)cc1 [Compound 38, 4-Fluoro-N-methyl-N-(thiazol-2-yl)benzenesulfonamide]	21.3 ± 0.11%	67.3 ± 0.2%	89.3 ± 0.05%	95.01 ± 0.9%	13.2 ± 0.91%	35.3 ± 0.42%	41.2 ± 0.71%	48.13 ± 0.11%	79.3 ± 0.44%	31.5 ± 0.11%	45.01 ± 0.5%	55.7 ± 0.5%	92.5 ± 0.03%	
Non-competitive	38.17 ± 0.01 µM	43.71 ± 0.13 µM	43.02 ± 0.13 µM	36.09 ± 0.15 µM	54.1 ± 0.55 µM	Non-competitive	CN(c1nccs1)S(=O)(=O)c1ccc([N+](=O)[O-])cc1 [Compound 39, N-Methyl-4-nitro-N-(thiazol-2-yl)benzenesulfonamide]	15.04 ± 0.05%	55.02 ± 0.08%	77.08 ± 0.11%	91.01 ± 0.34%	24.02 ± 0.05%	39.01 ± 0.3%	47.06 ± 0.1%	72.11 ± 0.09%	102.03 ± 0.01%	22.2 ± 0.01%	48.5 ± 0.17%	71.4 ± 0.34%	93.8 ± 0.11%	inhibition against both enzymes (α-glucosidase and α-amylase), in words (α-Glucosidase): weak inhibition
